Assay results published in ChEMBL document CHEMBL1144620, “Synthesis and biodistribution of new radiolabeled high-affinity choline transporter inhibitors [11C]hemicholinium-3 and [18F]hemicholinium-3” (Bioorg Med Chem Lett, 2007).

What was measured:
[1] = Biodistribution in L-Atrium of 9L-glioma bearing rat at 1 to 3 mCi, iv after 5 mins; assay type: ADME, organism-based; details: in vivo
In short: (§1)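 9L-glioma rats (200–300 g) given 1–3 mCi of [¹¹C]- or [¹⁸F]-labelled tracer iv by tail vein while consciously restrained. At 5 or 20 min they were decapitated under halothane anaesthesia. Tissues were excised and weighed, and decay-corrected radioactivity was counted by gamma counter. Values are %ID/g, averaged over three rats per time point.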

[2] = Biodistribution in urine of 9L-glioma bearing rat at 1 to 3 mCi, iv after 5 mins; assay type: ADME, organism-based; details: in vivo
In short: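 In 9L-glioma rats injected iv (tail vein, conscious restraint) with 1–3 mCi of radiotracer, urine was drawn by syringe from the bladder at 5 or 20 min. Animals were killed by decapitation under halothane. Decay-corrected radioactivity was gamma-counted and expressed as percent of injected dose (%ID), averaged over three rats.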

Kidney [3] = assay: Biodistribution in kidney of 9L-glioma bearing rat at 1 to 3 mCi, iv after 5 mins; assay type: ADME, organism-based; details: in vivo; in short: as §1
Liver [4] = assay: Biodistribution in liver of 9L-glioma bearing rat at 1 to 3 mCi, iv after 5 mins; assay type: ADME, organism-based; details: in vivo; in short: as §1
Lung [5] = assay: Biodistribution in lung of 9L-glioma bearing rat at 1 to 3 mCi, iv after 5 mins; assay type: ADME, organism-based; details: in vivo; in short: as §1
Brain [6] = assay: Biodistribution in brain of 9L-glioma bearing rat at 1 to 3 mCi, iv after 5 mins; assay type: ADME, organism-based; details: in vivo; in short: as §1
Blood [7] = assay: Biodistribution in blood of 9L-glioma bearing rat at 1 to 3 mCi, iv after 5 mins; assay type: ADME, organism-based; details: in vivo; in short: as §1
Plasma [8] = assay: Biodistribution in plasma of 9L-glioma bearing rat at 1 to 3 mCi, iv after 5 mins; assay type: ADME, organism-based; details: in vivo; in short: as §1
[9] = Biodistribution in R-Atrium of 9L-glioma bearing rat at 1 to 3 mCi, iv after 5 mins; assay type: ADME, organism-based, Right cardiac atrium; details: in vivo; in short: as §1
Septum [10] = assay: Biodistribution in septum of 9L-glioma bearing rat at 1 to 3mCi, iv after 5 mins; assay type: ADME, organism-based; details: in vivo; in short: as §1
[11] = Biodistribution in L-ventricle of 9L-glioma bearing rat at 1 to 3mCi, iv after 5 mins; assay type: ADME, organism-based, Heart left ventricle; details: in vivo; in short: as §1
[12] = Biodistribution in R-ventricle of 9L-glioma bearing rat at 1 to 3 mCi, iv after 5 mins; assay type: ADME, organism-based, Heart right ventricle; details: in vivo; in short: as §1
[13] = Biodistribution in A-V-node of 9L-glioma bearing rat at 1 to 3 mCi, iv after 5 mins; assay type: ADME, organism-based; details: in vivo; in short: as §1
Solar plexus [14] = assay: Biodistribution in solar plexus of 9L-glioma bearing rat at 1 to 3 mCi, iv after 5 mins; assay type: ADME, organism-based; details: in vivo; in short: as §1
[15] = Biodistribution in skeletal muscle of 9L-glioma bearing rat at 1 to 3 mCi, iv after 5 mins; assay type: ADME, organism-based, Muscle tissue; details: in vivo; in short: as §1
9L [16] = assay: Biodistribution in tumor of 9L-glioma bearing rat at 1 to 3 mCi, iv after 5 mins; assay type: ADME, organism-based; details: in vivo; in short: as §1
Blood [17] = assay: Biodistribution in blood of 9L-glioma bearing rat at 1 to 3 mCi, iv after 30 mins; assay type: ADME, organism-based; details: in vivo, 0.5 h
In short: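 Blood was weighed and gamma-counted with decay correction, and results are expressed as %ID/g. Total blood activity assumed a blood mass of 7% of body mass. n = 3, mean.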

Plasma [18] = assay: Biodistribution in plasma of 9L-glioma bearing rat at 1 to 3 mCi, iv after 30 mins; assay type: ADME, organism-based; details: in vivo, 0.5 h
In short: (§2)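 At 30 min they were decapitated under halothane anaesthesia. Tissues were excised, weighed and gamma-counted with decay correction. Values are %ID/g, averaged over three rats.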

Brain [19] = assay: Biodistribution in brain of 9L-glioma bearing rat at 1 to 3 mCi, iv after 30 mins; assay type: ADME, organism-based; details: in vivo, 0.5 h; in short: as §2
Lung [20] = assay: Biodistribution in lung of 9L-glioma bearing rat at 1 to 3 mCi, iv after 30 mins; assay type: ADME, organism-based; details: in vivo, 0.5 h; in short: as §2
Liver [21] = assay: Biodistribution in liver of 9L-glioma bearing rat at 1 to 3 mCi, iv after 30 mins; assay type: ADME, organism-based; details: in vivo, 0.5 h; in short: as §2
Kidney [22] = assay: Biodistribution in kidney of 9L-glioma bearing rat at 1 to 3 mCi, iv after 30 mins; assay type: ADME, organism-based; details: in vivo, 0.5 h; in short: as §2
[23] = Biodistribution in urine of 9L-glioma bearing rat at 1 to 3 mCi, iv after 30 mins; assay type: ADME, organism-based; details: in vivo, 0.5 h
In short: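 At 30 min, urine was drawn from the bladder by syringe after decapitation under halothane. Radioactivity was gamma-counted with decay correction and expressed as % of injected dose. Mean of three rats.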

[24] = Biodistribution in L-Atrium of 9L-glioma bearing rat at 1 to 3 mCi, iv after 30 mins; assay type: ADME, organism-based, Left cardiac atrium; details: in vivo, 0.5 h; in short: as §2
[25] = Biodistribution in R-Atrium of 9L-glioma bearing rat at 1 to 3 mCi, iv after 30 mins; assay type: ADME, organism-based, Right cardiac atrium; details: in vivo, 0.5 h; in short: as §2
Septum [26] = assay: Biodistribution in septum of 9L-glioma bearing rat at 1 to 3 mCi, iv after 30 mins; assay type: ADME, organism-based; details: in vivo, 0.5 h; in short: as §2
[27] = Biodistribution in L-ventricle of 9L-glioma bearing rat at 1 to 3 mCi, iv after 30 mins; assay type: ADME, organism-based, Heart left ventricle; details: in vivo, 0.5 h; in short: as §2
[28] = Biodistribution in R-ventricle of 9L-glioma bearing rat at 1 to 3 mCi, iv after 30 mins; assay type: ADME, organism-based, Heart right ventricle; details: in vivo, 0.5 h; in short: as §2
[29] = Biodistribution in A-V-node of 9L-glioma bearing rat at 1 to 3 mCi, iv after 30 mins; assay type: ADME, organism-based; details: in vivo, 0.5 h; in short: as §2
Solar plexus [30] = assay: Biodistribution in solar plexus of 9L-glioma bearing rat at 1 to 3 mCi, iv after 30 mins; assay type: ADME, organism-based; details: in vivo, 0.5 h; in short: as §2
[31] = Biodistribution in skeletal muscle of 9L-glioma bearing rat at 1 to 3 mCi, iv after 30 mins; assay type: ADME, organism-based, Muscle tissue; details: in vivo, 0.5 h; in short: as §2
9L [32] = assay: Biodistribution in tumor of 9L-glioma bearing rat at 1 to 3 mCi, iv after 30 mins; assay type: ADME, organism-based; details: in vivo, 0.5 h; in short: as §2
[33] = Ratio of biodistribution in tumor to blood of 9L-glioma bearing rat at 1 to 3 mCi, iv after 30 mins; assay type: ADME, organism-based; details: tumour, 0.5 h
[34] = Ratio of biodistribution in tumor to muscle of 9L-glioma bearing rat at 1 to 3 mCi, iv after 30 mins; assay type: ADME, organism-based; details: in vivo, 0.5 h

## C[N+]1(C)CCOC(O)(c2ccc(-c3ccc(C4(O)C[N+](C)(C[18F])CCO4)cc3)cc2)C1.O=S(=O)([O-])C(F)(F)F.[I-] (centres undefined)
[1]
  Drug uptake: 0.824 % ID/g
[2]
  Drug uptake: 10.2 % dose
Kidney [3]
  Drug uptake: 8.676 % ID/g
Liver [4]
  Drug uptake: 1.228 % ID/g
Lung [5]
  Drug uptake: 0.944 % ID/g
Brain [6]
  Drug uptake: 0.042 % ID/g
Blood [7]
  Drug uptake: 1.467 % ID/g
Plasma [8]
  Drug uptake: 3.732 % ID/g
[9]
  Drug uptake: 2.023 % ID/g
Septum [10]
  Drug uptake: 0.53 % ID/g
[11]
  Drug uptake: 0.438 % ID/g
[12]
  Drug uptake: 0.734 % ID/g
[13]
  Drug uptake: 5.607 % ID/g
Solar plexus [14]
  Drug uptake: 1.186 % ID/g
[15]
  Drug uptake: 0.194 % ID/g
9L [16]
  Drug uptake: 0.952 % ID/g
Blood [17]
  Drug uptake: 0.378 % ID/g
Plasma [18]
  Drug uptake: 1.272 % ID/g
Brain [19]
  Drug uptake: 0.03 % ID/g
Lung [20]
  Drug uptake: 0.533 % ID/g
Liver [21]
  Drug uptake: 1.536 % ID/g
Kidney [22]
  Drug uptake: 5.935 % ID/g
[23]
  Drug uptake: 27.6 % dose
[24]
  Drug uptake: 0.767 % ID/g
[25]
  Drug uptake: 0.999 % ID/g
Septum [26]
  Drug uptake: 0.262 % ID/g
[27]
  Drug uptake: 0.253 % ID/g
[28]
  Drug uptake: 0.243 % ID/g
[29]
  Drug uptake: 0.6 % ID/g
Solar plexus [30]
  Drug uptake: 1.009 % ID/g
[31]
  Drug uptake: 0.123 % ID/g
9L [32]
  Drug uptake: 0.359 % ID/g
[33]
  Ratio: 0.978
[34]
  Ratio: 3.024
